Measured values published in ChEMBL document CHEMBL1765004 (2011).
The source made the active and inactive calls. The calls are words filed in the database; no cut-off is given here.

Key:
HCT-116 [1] = assay: Antimicrofilament activity in human HCT116 cells assessed as loss of microfilament at 0.01 uM by rhodamine-phalloidin staining; assay type: functional, cell-based
HCT-116 [2] = assay: Antimicrofilament activity in human HCT116 cells assessed as loss of microfilament network at 0.5 uM by rhodamine-phalloidin staining; assay type: functional, cell-based
HCT-116 [3] = assay: Antimicrofilament activity in human HCT116 cells assessed as loss of microfilament at 0.05 uM by rhodamine-phalloidin staining; assay type: functional, cell-based
HCT-116 [4] = assay: Antimicrofilament activity in human HCT116 cells assessed as loss of microfilament at 1 uM by rhodamine-phalloidin staining; assay type: functional, cell-based
HCT-116 [5] = assay: Antimicrofilament activity in human HCT116 cells assessed as loss of microfilament at 0.1 uM by rhodamine-phalloidin staining; assay type: functional, cell-based
HCT-116 [6] = assay: Anticancer activity against human HCT116 cells; assay type: functional
Procedure, shortened: (§1)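 NCI-DTP 60 cell line screen; GI50 values supplied by NCI-DTP. HCT-116 GI50 for some entries determined instead by a separate group (Henry Ford Hospital). Compounds failing initial single-dose testing at 10 μM (<25% growth inhibition) were not taken to five-dose testing.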

HCT-116 [7] = assay: Antimicrofilament activity in human HCT116 cells assessed as loss of microfilament at 5 uM by rhodamine-phalloidin staining; assay type: functional, cell-based
MDA-MB-231 = assay: Anticancer activity against human MDA-MB-231 cells; assay type: functional; procedure, shortened: as §1
HCT-116 [8] = assay: Antimicrofilament activity in human HCT116 cells assessed as total loss of microfilament network at 1 uM by rhodamine-phalloidin staining; assay type: functional, cell-based
HCT-116 [9] = assay: Antimicrofilament activity in human HCT116 cells assessed as total loss of microfilament network at 0.5 uM by rhodamine-phalloidin staining; assay type: functional, cell-based
HCT-116 [10] = assay: Antimicrofilament activity in human HCT116 cells assessed as total loss of microfilament network at 5 uM by rhodamine-phalloidin staining; assay type: functional, cell-based
DU-145 = assay: Anticancer activity against human DU145 cells; assay type: functional; procedure, shortened: as §1
LOX IMVI = assay: Anticancer activity against human LOXIMVI cells; assay type: functional; procedure, shortened: as §1
U-251 = assay: Anticancer activity against human U251 cells; assay type: functional; procedure, shortened: as §1
IGROV-1 = assay: Anticancer activity against human IGROV1 cells; assay type: functional; procedure, shortened: as §1
LNCaP = assay: Growth inhibition against human LNCAP cells assessed as disruption of actin cytoskeleton; assay type: functional
[11] = Growth inhibition against human TSU-Pr1 cells assessed as disruption of actin cytoskeleton; assay type: functional
NCI-H522 = assay: Anticancer activity against human NCI-H522 cells; assay type: functional; procedure, shortened: as §1
A498 = assay: Anticancer activity against human A498 cells; assay type: functional; procedure, shortened: as §1
PC-3 = assay: Growth inhibition against human PC3 cells assessed as disruption of actin cytoskeleton; assay type: functional
HCT-116 [12] = assay: Antimicrofilament activity in human HCT116 cells assessed as complete loss of microfilament network at 0.5 uM to 5 uM by rhodamine-phalloidin staining
HCT-116 [13] = assay: Cytotoxicity against human HCT116 cells assessed as time required to kill 90% of tumor cells at 0.004 uM by clonogenic assay; assay type: functional
Procedure, shortened: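 Clonogenic assay: HCT-116 seeded at 200–20 000 cells per 60 mm dish in RPMI + 10% FBS. Drug was given at 1 mg/mL and 10-fold dilutions for 2 h or 24 h, then replaced with drug-free medium, or given continuously. After 7 days colonies were stained with methylene blue and those of ≥50 cells counted, normalized to untreated control. Repeats spanned 100–0.1% survival; endpoint was 90% kill.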

HCT-116 [14] = assay: Anticancer activity against human HCT116 cells at 10 uM; assay type: functional
HCT-116 [15] = assay: Antimicrofilament activity in human HCT116 cells assessed as complete loss of microfilament network at GI50 concentration by rhodamine-phalloidin staining; assay type: functional, cell-based
HCT-116 [16] = assay: Antimicrofilament activity in human HCT116 cells assessed as additional loss of microfilament at 1 uM by rhodamine-phalloidin staining; assay type: functional, cell-based
HCT-116 [17] = assay: Antimicrofilament activity in human HCT116 cells assessed as additional loss of microfilament at 5 uM by rhodamine-phalloidin staining; assay type: functional, cell-based

Compound	Activity (HCT-116 [1])	Activity (HCT-116 [2])	Activity (HCT-116 [3])	Activity (HCT-116 [4])	Activity (HCT-116 [5])	GI50 (HCT-116 [6])	Activity (HCT-116 [7])	GI50 (MDA-MB-231)	GI50 (DU-145) [nM]	GI50 (LOX IMVI) [nM]	GI50 (U-251) [nM]	GI50 (IGROV-1) [nM]	GI50 (NCI-H522) [nM]	GI50 (A498) [nM]	further results
C/C1=C\[C@H](C)C[C@H](C)OC(=O)/C=C(/c2ccc(O)c(O)c2)NC(=O)[C@@H](Cc2c(Br)[nH]c3ccccc23)N(C)C(=O)[C@H](C)NC(=O)[C@@H](C)C1	inactive	Active	inactive	inactive	inactive	3840 nM	inactive	2320 nM	–	–	–	–	–	–	–
C/C1=C\[C@H](C)C[C@H](C)OC(=O)C[C@H](c2ccc(O)cc2)NC(=O)[C@@H](Cc2c(Br)[nH]c3ccccc23)N(C)C(=O)[C@H](C)NC(=O)[C@@H](C)C1 [JASPAMIDE]	inactive	–	inactive	–	inactive	40 nM	–	10 nM	30	10	70	20	30	30	Activity (HCT-116 [8]): Active; Activity (HCT-116 [9]): Active; Activity (HCT-116 [10]): Active; GI50 (LNCaP): 41000 nM; GI50 [11]: 170000 nM; GI50 (PC-3): 65000 nM; Activity (HCT-116 [12]): Active; Time (HCT-116 [13]): 7 days
C/C(=C\[C@H](C)C[C@H](C)OC(=O)CC(=O)c1ccc(O)c(O)c1)C[C@H](C)C(=O)N[C@@H](C)C(=O)N(C)[C@H](Cc1c(Br)[nH]c2ccccc12)C(N)=O	inactive	–	inactive	inactive	inactive	inactive	inactive	inactive	–	–	–	–	–	–	inhibition at 10 µM (HCT-116 [14]): < 25%
C/C1=C\[C@H](C)C[C@H](C)OC(=O)C[C@H](c2ccc(O)cc2)NC(=O)[C@@H](Cc2c(Br)[nH]c3cc(Br)ccc23)N(C)C(=O)[C@H](C)NC(=O)[C@@H](C)C1 [JASPLAKINOLIDE R1]	inactive	–	inactive	–	inactive	60 nM	–	90 nM	310	40	30	30	3	40	Activity (HCT-116 [8]): Active; Activity (HCT-116 [9]): Active; Activity (HCT-116 [10]): Active; Activity (HCT-116 [12]): Active
CCOC(=O)C[C@@H](NC(=O)[C@@H](Cc1c(Br)[nH]c2ccccc12)N(C)C(=O)[C@H](C)NC(=O)[C@@H](C)C/C(C)=C/[C@H](C)C[C@H](C)O)c1ccc(O)cc1	inactive	Active	inactive	–	inactive	280 nM	–	740 nM	3720	160	50	170	40	440	Activity (HCT-116 [15]): Active; Activity (HCT-116 [16]): Active; Activity (HCT-116 [17]): Active
C/C1=C\[C@H](C)C[C@H](C)OC(=O)C[C@H](c2ccc(O)cc2)NC(=O)[C@@H](Cc2c(Br)[nH]c3ccccc23)N(C)C(=O)[C@H](C)NC(=O)CC1 [JASPLAKINOLIDE F]	–	–	–	–	–	110 nM	–	260 nM	290	30	50	20	610	210	–
C/C(=C\[C@H](C)C[C@H](C)O)C[C@H](C)C(=O)N[C@@H](C)C(=O)N(C)[C@H](Cc1c(Br)[nH]c2ccccc12)C(=O)N[C@H](CC(=O)O)c1ccc(O)cc1 [JASPLAKINOLIDE Z1]	inactive	Active	inactive	inactive	inactive	13700 nM	inactive	2500 nM	18800	280	600	1760	120	–	–
